aDG glyco act: alpha-DG glycosylation activation. Pro5-aDG cells, alpha-DG glycosylation AlphaScreen (IIH6); 0% Pro5, 100% B10-LARGE cell signal. activation, % at 10 µM. hit rate 0.22% among 360,000. AID 624168;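 active = activation of at least 8% versus controls, or a plate z-score of at least 8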;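 also: Pro5 are CHO cells carrying HIG-tagged alpha-DG that lacks glycosylation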
ADAM10 inh: inhibitors of human ADAM10; AID 720582; recombinant ADAM10, EDANS/DABCYL FRET peptide cleavage, 3 h; O14672; hit rate 0.62% among 370,000; inhibition, % at 7 µM;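 active = inhibition above a per-campaign cutoff equal to the mean of compounds falling between control-based bounds plus 3 SD, cut at about 20% in these data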
Hep lipid drop: modulators of hepatic lipid droplet formation | AID 1656 | AML12 mouse hepatocytes, oleate lipid droplets, BODIPY imaging | inhibition, % at 6.5 µM | hit rate 0.4% among 240,000;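 active = lipid droplet intensity inhibited by at least 50%, with more than 500 cells counted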
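Assay system: AML12 hepatocytes (mouse); Probe or stimulus: oleic acid at 100 µM to induce lipid droplet formation; Dosing: compound at 6.5 µM only; Schedule: compound with oleate, overnight; Detection: fluorescence imaging, 20x objective, two fields per well; Measure: % inhibition of lipid droplet signal.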
V-ATPase pHluor: yeast V-ATPase proton transport regulation by pHLuorin | response, % at 10 µM | S. cerevisiae, pHLuorin cytosolic pH fluorescence | AID 504577 | hit rate 0.37% among 350,000; in the data active = response mostly above about 7.3%, no sharp cut-off; inactive = mostly below about 5.4%; also: actives read high
ADAM17 inh: inhibits human ADAM17. inhibition, % at 6.95 µM. P78536. hit rate 0.83% among 370,000. recombinant ADAM17, EDANS/DABCYL FRET peptide cleavage. AID 720648;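 active = inhibition above the mean of compounds lying between control limits plus 3 SD, set per campaign, cut at about 8.5% in these data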
Target sequence (P78536 215-824 limits assumed): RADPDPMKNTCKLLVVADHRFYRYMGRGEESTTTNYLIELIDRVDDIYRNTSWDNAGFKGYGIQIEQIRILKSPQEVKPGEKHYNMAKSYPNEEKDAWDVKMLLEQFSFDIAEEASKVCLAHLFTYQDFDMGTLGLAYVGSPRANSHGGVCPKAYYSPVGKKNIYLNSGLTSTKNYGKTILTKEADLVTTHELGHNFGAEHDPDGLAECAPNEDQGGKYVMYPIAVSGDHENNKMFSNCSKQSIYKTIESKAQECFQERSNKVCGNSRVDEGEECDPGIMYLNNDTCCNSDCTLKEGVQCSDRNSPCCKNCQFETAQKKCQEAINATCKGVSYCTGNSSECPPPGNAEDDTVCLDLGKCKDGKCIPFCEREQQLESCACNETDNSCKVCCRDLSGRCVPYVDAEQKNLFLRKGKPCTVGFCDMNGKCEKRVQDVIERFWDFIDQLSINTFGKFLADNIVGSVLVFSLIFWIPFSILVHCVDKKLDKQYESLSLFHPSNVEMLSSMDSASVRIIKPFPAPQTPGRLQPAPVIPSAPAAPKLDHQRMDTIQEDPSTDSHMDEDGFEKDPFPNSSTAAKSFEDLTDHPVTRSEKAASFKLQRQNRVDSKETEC
MPTP block: blocks calcium-induced mitochondrial swelling; isolated mouse mitochondria, Ca2+ swelling absorbance, 30 min; inhibition, % at 10 µM; hit rate 1.4% among 360,000;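 active = inhibition of 50% or more, scaled per plate between neutral and stimulator controls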
ADAM10 counter: inhibits human ADAM10 in ADAM17 exosite counter-screen | shares compounds with ADAM17 inh | hit rate 47% among 2,900 | recombinant ADAM10, EDANS/DABCYL FRET peptide cleavage, 3 h | inhibition, % at 6.95 µM;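 active = mean inhibition over the triplicate runs exceeds the activity threshold set in the earlier primary screen, cut at about 20% in these data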
ADAM17 confirm: confirmation of inhibitors of human ADAM17; inhibition, % at 6.95 µM; shares compounds with ADAM17 inh; recombinant ADAM17, EDANS/DABCYL QFRET peptide cleavage; AID 743257; hit rate 65% among 2,900;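 active = mean inhibition across replicates above the hit cutoff set in the primary screen, cut at about 8.5% in these data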
Hits are given with their value; i = inactive; nt = no result given. A selection: hits, their analogues and other compounds. The true share with any hit is near 3.1%.

SMILES	aDG glyco act	ADAM10 inh	Hep lipid drop	V-ATPase pHluor	ADAM17 inh	MPTP block	ADAM10 counter	ADAM17 confirm
Cc1ccc(-n2c(SCc3nc4ccccc4c(=O)[nH]3)nnc2-c2ccccc2O)cc1	i	i	i	i	i	i	nt	nt
CCCN(C(=O)c1cn(CCC)c2ccccc12)c1ccc(Oc2cccnc2)cc1	nt	i	nt	nt	10	nt	i	9.1
CCOC(=O)[C@]12CCCC3=C1N(CCC3)C(=O)[C@@H](CC(=O)NCCCCc1ccccc1)C2	nt	i	nt	nt	i	nt	nt	nt
CCC(=O)c1ccc(OCC(=O)OCC(=O)NC2CCCCCCC2)cc1	i	i	i	i	9.5	i	i	8.8
Cc1csc(NC(=O)CCn2c(=O)oc3ccc(Cl)cc32)n1	i	i	i	i	8.7	i	i	i
Cc1ccccc1CN1CCCCC(NC(=O)Nc2cccc([N+](=O)[O-])c2)C1=O (stereo unspecified)	nt	i	nt	nt	i	nt	nt	nt
O=C(O)c1ccccc1C(=O)Nc1cc(C(F)(F)F)ccc1N1CCCC1	i	i	i	i	10	i	i	i
Nc1nc2ccccc2n1S(=O)(=O)c1ccccc1	i	i	nt	nt	9.0	i	i	i
Cc1cc(C)cc(Nc2nc(-c3ccc(S(=O)(=O)N4CCCC4)cc3)cs2)c1	i	i	i	i	i	i	nt	nt
COc1ccc(C2CC(c3ccccc3)=NN2C(=O)CN2N=NC3C(=O)N(c4cccc(F)c4)C(=O)C32)cc1 (stereo unspecified)	i	i	i	i	14	i	i	i
C=CCN1C(=O)[C@H](CC(=O)N2CCC(c3ccccc3)CC2)[C@@]2(C(=O)OCC)CCCC=C12	nt	i	nt	nt	i	nt	nt	nt
COC(=O)[C@H](C(C)C)N(CCCc1cn(CC2CCCCC2)nn1)S(=O)(=O)c1ccc(F)cc1Br	nt	i	nt	nt	11	nt	26	14
CC(=O)Nc1ccc(S(=O)(=O)N(C)c2ccc(OCCOc3cccc(C)c3)cc2)cc1	i	i	nt	i	8.7	i	26	14
CCCC1CCC2(CC1)CCC2OC(=S)Nc1ccccc1C(F)(F)F (stereo unspecified)	nt	i	nt	nt	i	nt	nt	nt
COc1ccc(CC(=O)NC(=S)Nc2ccc(S(=O)(=O)NC(C)(C)C)cc2)cc1	i	i	nt	i	9.9	i	32	15
CCCCNC(=O)C[C@H]1C[C@@]2(C(=O)OC)C(=C[C@H](C(C)(C)C)O[C@@H]2C)N(Cc2ccco2)C1=O	nt	i	nt	nt	i	nt	nt	nt
O=C(SCC(O)C(O)CS)c1cccs1 (stereo unspecified)	i	i	i	i	43	i	31	64
CCc1ccc([C@H]2[C@@H]3C(=O)C[C@@H]4C(=O)N(c5ccccc5)C(=O)[C@@H]4[C@@H]3CN2S(=O)(=O)c2ccc(C)cc2)cc1	i	i	nt	nt	8.7	i	i	10
COc1cc2c(cc1NC(=O)CSc1nnc(-c3cccnc3)n1-c1ccc(Br)cc1)oc1ccccc12	nt	i	nt	nt	i	nt	nt	nt
CC(C)Nc1nc(NC(C)C)nc(N(C#N)CCOc2ccc(Cl)cc2Cl)n1	i	i	i	i	9.3	i	i	13
O=C(CNC(=O)/C(=C\c1ccc(Br)cc1)NC(=O)c1ccccc1)OCc1ccccc1	i	i	i	i	10.1	i	22.4	i
Cc1ccc(C(=O)Cc2ccccc2)c(O)c1	i	i	nt	i	i	i	nt	nt
COc1cc(CC(=O)Nc2ccc(Cl)c(C(F)(F)F)c2)cc(OC)c1OC	i	i	i	i	i	i	nt	nt
N#Cc1ccc(NCCCN2CCC(C(O)(c3ccccc3)c3ccccc3)CC2)cc1	nt	i	nt	nt	i	nt	nt	nt
COc1ccc(NC(=O)N2CCC(C(=O)c3ccc(F)cc3)CC2)cc1	i	i	nt	i	i	i	nt	nt
SMILES	aDG glyco act	ADAM10 inh	Hep lipid drop	V-ATPase pHluor	ADAM17 inh	MPTP block	ADAM10 counter	ADAM17 confirm
COC(CNC(=O)[C@H](Cc1ccccc1)NC1(C(=O)NC2CCCCC2)CCC1)OC	nt	i	nt	nt	i	nt	nt	nt
COc1ccc2nc(Nc3ccc4c(c3)OCO4)sc2c1	i	i	i	i	9.8	i	i	i
C[C@H]1COc2cc(Br)ccc2S(=O)(=O)N1Cc1cn(CCC2OCCO2)nn1	nt	i	nt	nt	i	nt	nt	nt
COc1ccccc1C1c2c(ncn(-c3ccccc3)c2=N)Oc2ccc3ccccc3c21 (stereo unspecified)	nt	i	nt	nt	i	nt	nt	nt
Cc1nc(SCc2nc3ccccc3[nH]2)c2oc3cc([N+](=O)[O-])ccc3c2n1	i	i	nt	i	i	i	nt	nt
CN1Cc2nnn(Cc3ccccc3)c2-c2cc(N3CCCCC3)ccc2S1(=O)=O	nt	i	nt	nt	i	nt	nt	nt
O=C(NCc1ccco1)c1ccc(Br)c(S(=O)(=O)N2CCCCC2)c1	i	i	nt	i	12.8	i	24.9	i
O=C(Nc1ccc(F)cc1)c1ccccc1Oc1ccc(C(F)(F)F)cc1[N+](=O)[O-]	i	i	i	i	11	i	23	12
Nc1nc2c(s1)CCc1ccccc1-2	i	i	nt	i	i	i	nt	nt
Cc1cccc(OCCCCCNCCO)c1	i	i	nt	i	i	i	nt	nt
CCN(CC(O)CON=C1c2ccccc2-c2ccccc21)S(=O)(=O)c1ccc(C)cc1 (stereo unspecified)	i	i	i	i	9.4	i	22	17
CCOC(=O)[C@]12CCCC=C1N(CCCOC)C(=O)[C@@H]2CC(=O)NCc1ccc(OC)c(OC)c1	nt	i	nt	nt	i	nt	nt	nt
OC(CN1CCN(c2ncc(C(F)(F)F)cc2Cl)CC1)c1ccccc1 (stereo unspecified)	i	i	i	i	10	i	i	i
COc1ccc(C)cc1N(C(=O)c1ccccc1)c1nc2ccccc2s1	i	i	i	i	9.9	i	25.6	17.7
COCCNC(=O)Cn1nc(-c2ccccc2OC)ccc1=O	i	i	nt	i	i	i	nt	nt
NC(=O)c1c(N)[nH]c(C(=O)c2ccccc2)c1-c1cccc2ccccc12	nt	i	nt	nt	i	nt	nt	nt
CC(c1nnnn1C1CCCCC1)N(Cc1ccccc1)Cc1cccnc1 (stereo unspecified)	i	i	i	i	9.4	i	i	i
CCOc1ccc(-n2c(SCC(=O)Nc3ccc(S(=O)(=O)Nc4nccs4)cc3)nnc2-c2ccccc2)cc1	nt	i	nt	nt	i	nt	nt	nt
Cc1cccc(-c2cccc3c4c([nH]c23)[C@@H]2C[C@H](N(C)C(=S)NCCc3ccccc3)[C@H]([C@H](C)O)CN2CC4)c1	nt	i	nt	nt	i	nt	nt	nt
C[C@@H]1CN([C@@H](C)CO)C(=O)CCCn2nncc2CO[C@@H]1CN(C)S(=O)(=O)c1ccc(C#N)cc1	i	i	nt	i	9.5	i	i	9.5
O=C(c1ccc(C(F)(F)F)cc1)N1CCC(=O)N(C(COCc2ccc(C(F)(F)F)cc2)Cc2ccccc2)CC1 (stereo unspecified)	i	i	i	i	8.9	i	38	17
COc1ccc(C2=NN(C(=O)CSC3=NN4CCCC(=O)N=C4S3)C(c3cccc(OC)c3OC)C2)cc1 (stereo unspecified)	i	i	i	i	10	i	i	i
